Screens as filed in PubChem BioAssay.
PLCb3 inh: PLC-beta3 (human) inhibition, primary screen; Purified PLC-beta3, fluorogenic substrate, fluorescence; inhibition, % at 12.2 µM; hit rate 0.18% among 370,000; AID 720704; in the data active means inhibition above about 11%
Tn7 DDE FP: inhibitors of Tn7 peptide binding to human fibrin DD(E) | inhibition, % at 8.3 µM | FP displacement of FITC-Tn7 peptide from fibrin DD(E); 0% = median of compound wells per plate | hit rate 0.13% among 370,000 | AID 720508 | P02675;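 active means inhibition above the mean of compounds falling within the control limits plus 3 SD of them, cut at about 14% in these data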
Target sequence (P02675 whole entry, looked up): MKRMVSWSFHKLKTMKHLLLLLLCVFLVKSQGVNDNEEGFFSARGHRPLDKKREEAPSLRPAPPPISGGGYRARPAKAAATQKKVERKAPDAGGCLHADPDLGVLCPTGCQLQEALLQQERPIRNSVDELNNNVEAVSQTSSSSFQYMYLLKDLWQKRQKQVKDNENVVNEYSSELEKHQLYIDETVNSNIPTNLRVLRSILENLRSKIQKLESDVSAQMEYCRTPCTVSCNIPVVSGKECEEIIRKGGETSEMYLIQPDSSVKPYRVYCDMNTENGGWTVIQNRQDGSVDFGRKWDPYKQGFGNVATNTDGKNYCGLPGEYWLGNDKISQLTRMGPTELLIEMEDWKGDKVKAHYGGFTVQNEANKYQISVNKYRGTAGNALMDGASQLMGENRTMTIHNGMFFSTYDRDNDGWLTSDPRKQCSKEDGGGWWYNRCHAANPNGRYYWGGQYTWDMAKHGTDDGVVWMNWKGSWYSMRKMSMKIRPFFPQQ
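system = human fibrin DD(E) protein | quantity = DD(E) 2 µM final | medium = Tris/NaCl/CaCl2 buffer, pH 7.8 | also added = labelled Tn7 tracer, 0.1 µM | compound dosing = single point at 8.3 µM | timing = compound with protein 10 min, then 3 h after probe, room temperature | signal = FP measurement | benchmarks = Aha-Tn7 high control | repeats = one replicate per compound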
KLK7 zymogen act: activates the human kallikrein-7 zymogen | hit rate 0.9% among 370,000 | P49862 | activation, % at 7 µM | purified proKLK7, EDANS-DABCYL substrate fluorescence; 100% is mature enzyme control, 0% vehicle;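 active means activation above the mean of all tested compounds plus 3 SD, computed per campaign excluding outliers beyond control limits, cut at about 13% in these data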
PLC-gamma1 inh: blocks human PLC-gamma1 enzyme activity; P19174; purified PLC-gamma1, fluorogenic substrate, fluorescence; inhibition, % at 12.2 µM; hit rate 0.84% among 370,000; AID 720700; in the data active means inhibition above about 9.5%
NRP1-CendR mod: alters CendR peptide binding to human NRP-1; inhibition, % at 25 µM; O14786; FAM-RPARPAR peptide binding to NRP-1, fluorescence polarization; hit rate 0.85% among 360,000;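 active means inhibition or corrected inhibition above about 18%, plus a signal ratio from 0.5 to 1.5, limit read from the data, passing the limit was not always enough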
DDE Tn6 FP inh: DD(E)-Tn6 binding inhibition, primary FP screen. P02675. Fibrin DD(E) TRITC-Tn6 fluorescence polarization displacement. inhibition, % at 8.3 µM. hit rate 0.21% among 370,000. AID 720509;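 active means inhibition above a per-campaign cutoff: mean of compounds within control limits plus 3 SD, cut at about 15% in these data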
DDE Tn6 FP ctr: counter-screen hit for Tn6 peptide-fibrin DD(E) binding disruption; shares compounds with DDE Tn6 FP inh; TRITC-Tn6 fluorescence polarization displacement; 0% = median of compound wells, not DMSO; inhibition, % at 8.3 µM; hit rate 2% among 680; AID 720621;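 active means inhibition above the mean of test compounds lying between the control limits plus 3 SD of those, cut at about 14% in these data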
Tn6 DDE conf: confirmation of inhibitors of Tn6 binding to human fibrin DD(E); inhibition, % at 8.3 µM; FP displacement of TRITC-Tn6 peptide from DD(E); 0% = per-plate median of test wells; hit rate 10% among 680; shares compounds with DDE Tn6 FP inh;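 active means inhibition above the mean of compounds lying within the control limits plus 3 SD, cut at about 16% in these data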
Hits are given with their value; 0 = inactive; - = no result given. Only some compounds are listed: those with a hit (about 3% of all), similar ones and a draw of the others.

SMILES	PLCb3 inh	Tn7 DDE FP	KLK7 zymogen act	PLC-gamma1 inh	NRP1-CendR mod	DDE Tn6 FP inh	DDE Tn6 FP ctr	Tn6 DDE conf
COC(=O)C[C@@H]1CC[C@H]2[C@@H](COc3ccc(NC(=O)c4ccc(C(F)(F)F)cc4)cc3C(=O)N2C)O1	0	0	0	0	-	0	-	-
CN(C(=O)[C@@H](C1CC1)[C@@H](O)c1ccc(Cl)cc1)c1ccccc1	0	0	0	0	-	0	-	-
CN(Cc1ccccc1)C(=O)OCc1cn(Cc2cccc(C(F)(F)F)c2)nn1	0	0	0	0	-	0	-	-
Cc1cc2cc(CNC(=O)c3ccc(S(=O)(=O)N4CCCCC4)cc3)ccc2[nH]1	0	0	0	0	0	18	0	0
CC(C)C[C@H]1COc2cccc(F)c2S(=O)(=O)N1Cc1cn(Cc2ccc(F)cc2)nn1	0	0	0	0	-	0	-	-
Cc1cc(C)c(S(=O)(=O)NCc2ccc3c(c2)cc(C)n3C)c(C)c1	0	0	0	0	0	58.9	0	0
Cc1ccc(C(=O)N2[C@@H]3CN(C)C(=O)[C@@]2(Cc2ccccc2)[C@H]2C(=O)N(C)C(=O)[C@@H]32)cc1	0	0	0	0	0	15.9	0	0
Cc1cccc(NC(=O)Cn2nnc(-c3ccccc3F)n2)c1C	0	0	0	0	-	0	-	-
CCn1nnnc1SCC(=O)Nc1nc(C)c(C)s1	0	0	0	0	0	16.1	0	0
Cc1cc2cc(CNC(=O)c3ccc(S(=O)(=O)N4CCOCC4)cc3)ccc2n1C	0	0	0	0	28	53	0	19
Cc1cccc(NC(=O)NCc2ccc3c(c2)cc(C)n3C)c1	0	0	0	0	0	46.0	0	0
CN(Cc1ccccc1)Cc1c[nH]c2ccccc12	0	0	0	0	0	16.6	0	0
Cc1cc2cc(CNC(=O)Nc3cccc(Cl)c3)ccc2n1C	0	0	0	0	0	69.9	0	17.7
COC(=O)CCC(=O)OC1(C)C(=O)C=C2C=C(C3CC3)N(CCN3CCOCC3)C=C2C1=O (configuration not stated)	0	0	0	0	0	0	-	-
C[C@H](O)[C@@H]1CN2CCc3c([nH]c4c(-c5ccc6c(c5)OCO6)cccc34)[C@@H]2C[C@@H]1N(C)C(=S)NCCc1ccccc1	0	0	0	0	-	0	-	-
Cc1cccc(NC(=S)NCc2ccc3c(c2)cc(C)n3C)c1C	0	0	0	0	0	23.2	0	0
CC(=O)NCC1COc2ccccc2O1 (configuration not stated)	0	0	0	0	0	0	-	-
Cc1cccc(NC(=O)C2CCCN(c3nnc(-n4cccc4)s3)C2)c1C (configuration not stated)	0	0	0	0	-	0	-	-
Cc1c(C(=O)NCc2ccc3c(c2)cc(C)n3C)cccc1[N+](=O)[O-]	0	0	0	0	0	24	0	0
C=CCNC(=O)N1CCN(Cc2nc3ccccc3c(=O)[nH]2)CC1	0	0	0	0	-	0	-	-
COC(=O)[C@H]1C[C@@]2(c3ccccc3)c3ccccc3N(S(=O)(=O)c3ccccc3)[C@H]2N1	0	0	0	0	-	0	-	-
C[C@@H]1CN(Cc2nc(-c3ccc(Cl)cc3)no2)C[C@H](C)O1	0	0	0	0	0	16.9	0	0
COc1ccc(NS(=O)(=O)c2ccc(C(=O)N3CCN(c4ccc(F)cc4)CC3)cc2)cc1	0	0	0	0	0	0	-	-
Nc1nnc(CCC2CCCCC2)s1	0	0	0	0	0	16.7	0	0
C=CCNC(=O)c1cc2c(=O)n3cccc(C)c3nc2s1	0	0	0	0	0	0	-	-
SMILES	PLCb3 inh	Tn7 DDE FP	KLK7 zymogen act	PLC-gamma1 inh	NRP1-CendR mod	DDE Tn6 FP inh	DDE Tn6 FP ctr	Tn6 DDE conf
O=C(Cn1nnc(-c2ccccc2F)n1)Nc1ccc(F)cc1F	0	0	0	0	-	15.6	0	0
COC(=O)[C@]12C[C@H](CC(=O)NCCCN3CCCC3=O)C(=O)N(Cc3ccc4c(c3)OCO4)C1=C[C@H](C(C)C)O[C@@H]2C1CC1	0	0	0	0	-	0	-	-
O=C(CN1CCN(c2nc(-c3ccccc3)cs2)CC1)Nc1ccc(Cl)cc1	0	0	0	0	-	0	-	-
Cc1cc(=O)[nH]c(SCC(=O)Nc2cccc(C)c2C)n1	0	0	0	0	-	0	-	-
O=C(NCCS(=O)(=O)N1CCN(c2ccccc2F)CC1)c1cccs1	0	0	0	0	0	16.8	0	0
CCOc1ccc(-c2cc(C(=O)OC)c3n(c2=O)CCC3)cc1	0	0	0	0	-	0	-	-
COc1ccc(-c2cn(CCCOCc3ccccc3)nn2)cc1	0	0	0	0	0	0	-	-
O=C(NNC(=O)c1ccccc1Cl)c1ccccc1Cl	0	0	0	0	0	0	-	-
COc1ccc(C2=CC(c3ccco3)n3ncnc3N2)cc1 (configuration not stated)	-	-	-	-	0	-	-	-
O=C(c1ccco1)N1CCC(Oc2cccnc2)CC1	0	0	0	0	-	0	-	-
Cc1cc(C(F)(F)F)n2nc(-c3cnn(C)c3C(F)(F)F)c(Cl)c2n1	0	0	0	0	0	16.3	0	0
O=c1ccc2nc3ccccc3sc-2c1	0	0	0	0	0	20	0	0
O=C(Nc1ccccc1N1CCCC1)c1ccc(Cl)cc1Cl	0	0	0	0	0	16.3	0	0
Nc1nc(-n2cnnc2)nn1-c1ccccc1	0	0	0	0	0	0	-	-
CC(=O)NC1CCCCN(Cc2cccc(F)c2)C1=O (configuration not stated)	0	0	0	0	-	0	-	-
Cc1cc2cc(CNC(=O)c3cccc([N+](=O)[O-])c3)ccc2n1C	0	0	0	0	0	53	0	0
CS(=O)(=O)c1cccc(-c2csc(N3CCC(C(N)=O)CC3)n2)c1	0	0	0	0	0	16.3	0	0
COc1ccc2cc(C(=O)Nc3ccc(S(N)(=O)=O)cc3)sc(=O)c2c1OC	0	0	0	0	0	18	0	0
Cc1cc2cc(CNC(=O)c3ccc(S(=O)(=O)N(C)C)cc3)ccc2n1C	0	0	0	0	0	65	0	0
COc1ccc(NC(=O)C(c2cc3c(cc2[N+](=O)[O-])OCO3)N(C)C)cc1 (configuration not stated)	0	0	0	0	0	15.2	0	0
O=C1c2cccc3c(O)ccc(c23)C(=O)N1Cc1ccccc1	0	0	0	0	0	23.9	19.2	18.6
CN(C)c1cccc(-c2cnc(N3CCC(C(N)=O)CC3)nc2)c1	0	0	-	0	-	0	-	-
COc1ccc(CNC(=O)Nc2cccc(Cl)c2)cc1	-	-	-	-	0	-	-	-
CCC[C@H]1[C@@H](OC(=O)NCc2ccc(Cl)c(Cl)c2)CC[C@@]23CCCN2C(=O)CCC[C@@H]13	0	0	-	0	-	0	-	-
O=[N+]([O-])c1cccc(CP(=O)(c2ccccc2)c2ccccc2)c1	0	0	0	0	0	0	-	-
